Measured values: ChEMBL document CHEMBL6083194, “Discovery and evaluation of 3-(2-isocyanobenzyl)-1H-indole derivatives as potential quorum sensing inhibitors for the control of Pseudomonas aeruginosa infections in vitro” (RSC Med Chem, 2024)
pIC50: −log10 of the molar value. ≈ marks a conversion by molar mass, not a printed value. Calls of active or inactive are those of the source. The calls are words filed in the database; no cut-off is given here.

Tests used:
[1] = Cytotoxicity against MEF at 100 to 1024 ug/ml; type: toxicity, cell-based; details: mouse, dose 100-1024 µg/ml
[2] = Inhibition of quorum sensing system in Pseudomonas aeruginosa PAO1 assessed as reduction in 3-oxo-C12-HSL level at 12.5 ug/ml incubated for 24 hrs by LC-MS/MS method; details: dose 12.5 µg/ml
Pseudomonas aeruginosa [3] = test: Downregulation of lasR gene expression in Pseudomonas aeruginosa PAO1 assessed as fold decrease at 25 ug/ml by RT-qPCR analysis; type: functional; details: dose 25 µg/ml
[4] = Inhibition of quorum sensing system in Pseudomonas aeruginosa PAO1 assessed as reduction in 3-oxo-C12-HSL level at 50 ug/ml incubated for 24 hrs by LC-MS/MS method; details: dose 50.0 µg/ml
Pseudomonas aeruginosa [5] = test: Inhibition of biofilm formation in Pseudomonas aeruginosa PAO1 assessed as reduction in biofilm by measuring scattered appearance at 25 ug/ml incubated for 24 hrs by scanning electron microscopic assay; type: functional, organism-based; details: dose 25.0 µg/ml
Summary of the method: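 PAO1 biofilms on coverslips treated with compound at 6.25, 12.5 or 25 μg mL−1 or DMSO. Coverslips PBS-washed, fixed in 2.5% glutaraldehyde, ethanol-dehydrated, freeze-dried, gold-coated and imaged by SEM.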

[6] = Inhibition of quorum sensing system in Pseudomonas aeruginosa PAO1
Summary of the method: (§1)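 Plate screen. CV026 grown overnight in LB with 50 μg ml−1 kanamycin; 15 μl seeded into 15 ml LB agar (1.0% agarose) containing 20 μM C4-HSL. PAO1 plates run in parallel. Test colonies inoculated by toothpick, incubated overnight at 37 °C. Ring of colourless viable cells around the colony scored as inhibition.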

Pseudomonas aeruginosa [7] = test: Induction of biofilm eradication in Pseudomonas aeruginosa PAO1 at 12.5 ug/ml by crystal violet staining based assay; type: functional; details: dose 12.5 µg/ml
Summary of the method: (§2)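 PAO1 biofilms grown overnight at 37 °C in LB in 24-well plates, washed with PBS, then fresh LB with compound added and grown overnight again. Washed, methanol-fixed, crystal violet stained, ethanol solubilised, read at OD570. DMSO negative, resveratrol positive control.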

Pseudomonas aeruginosa [8] = test: Anti-virulence effect in Pseudomonas aeruginosa PAO1 assessed as inhibition of EPS production at 25 ug/ml; type: functional; design: scale not given: the % may be the effect or the level left; details: dose 25 µg/ml
Summary of the method: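 PAO1 grown with compound (6.25–25 μg mL−1) in 24-well plates for 24 h at 37 °C and 180 rpm; DMSO and RSV (25 μg mL−1) as controls. Biofilms washed with water, then treated with 0.9% NaCl, 5% phenol and 0.2% hydrazine sulfate. Held 1 h in the dark, read at OD490. Three independent experiments.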

[9] = Inhibition of quorum sensing system in Pseudomonas aeruginosa PAO1 assessed as reduction in C4-HSL level at 50 ug/ml incubated for 24 hrs by LC-MS/MS method; details: dose 50.0 µg/ml
Pseudomonas aeruginosa [10] = test: Downregulation of sodB gene expression in Pseudomonas aeruginosa PAO1 assessed as fold decrease at 25 ug/ml by RT-qPCR analysis; type: functional; details: dose 25.0 µg/ml
Pseudomonas aeruginosa [11] = test: Anti-virulence effect in Pseudomonas aeruginosa PAO1 assessed as inhibition of pyocyanin production; type: functional, organism-based
Summary of the method: (§3)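 Overnight PAO1 culture in LB at 37 °C, diluted to OD600 0.05 and subcultured 5–7 h to mid-log phase, then re-diluted to OD600 0.05. Grown 18 h at 37 °C and 200 rpm with compound (6.25, 12.5, 25 μg mL−1) or DMSO. Supernatant extracted into chloroform, back-extracted into 0.2 M HCl, read at 520 nm.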

Pseudomonas aeruginosa [12] = test: Antibacterial activity against Pseudomonas aeruginosa PAO1 by serial dilution method; type: functional
Summary of the method: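 PAO1 in LB, 37 °C. MIC by CLSI 2-fold serial dilution in Mueller–Hinton broth, inoculum 1–5 × 10^5 CFU mL−1, DMSO stocks. Growth curves: overnight culture diluted to OD600 = 0.05, subcultured to mid-log, rediluted to OD600 = 0.05, 3 mL with compound; OD620 read at 1, 3, 5, 7, 9, 11 and 24 h at 37 °C; DMSO negative control.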

Pseudomonas aeruginosa [13] = test: Inhibition of biofilm formation in Pseudomonas aeruginosa PAO1 at 6.25 ug/ml incubated for 24 hrs crystal violet staining based assay; type: functional
Summary of the method: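 PAO1 grown statically for 24 h in LB ± compound in 24-well plates. Planktonic cells removed; attached cells stained with 0.05% crystal violet, rinsed, dissolved in 95% ethanol, read at OD570. DMSO negative, resveratrol positive control; SD from three independent experiments.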

Pseudomonas aeruginosa [14] = test: Anti-virulence effect in Pseudomonas aeruginosa PAO1 assessed as inhibition of pyocyanin production at 25 ug/ml; type: functional; design: scale not given: the % may be the effect or the level left; details: dose 25 µg/ml; summary of the method: as §3
Pseudomonas aeruginosa [15] = test: Inhibition of biofilm formation in Pseudomonas aeruginosa PAO1 at 1/2 times MIC incubated for 24 hrs crystal violet staining based SEM assay; type: functional
[16] = Inhibition of quorum sensing system in Pseudomonas aeruginosa PAO1 assessed as reduction in C4-HSL level at 12.5 ug/ml incubated for 24 hrs by LC-MS/MS method; details: dose 12.5 µg/ml
[17] = Inhibition of quorum sensing system in Chromobacterium violaceum CV026; summary of the method: as §1
HEK-293T = test: Cytotoxicity against human HEK293T cells by CCK8 assay; type: functional, cell-based
Summary of the method: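 HEK293T cell viability by CCK-8; IC50 determined.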

Erythrocyte = test: Cytotoxicity against mouse RBC at 100 to 1024 ug/ml; type: toxicity, cell-based; details: dose 100-1024 µg/ml
Pseudomonas aeruginosa [18] = test: Inhibition of rhamnolipid production in Pseudomonas aeruginosa PAO1 at 1/2 to 1/4 times MIC by orcinol method; type: functional, organism-based
Summary of the method: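 Overnight PAO1 diluted 1:100 into LB with compound, 37 °C, 180 rpm; DMSO control. Supernatant (100 μL) mixed with 900 μL 0.19% orcinol in 53% H2SO4, heated 30 min at 80 °C, cooled, read at 421 nm.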

Pseudomonas aeruginosa [19] = test: Anti-virulence effect in Pseudomonas aeruginosa PAO1 assessed as inhibition of pyocyanin production at 12.5 ug/ml; type: functional; design: scale not given: the % may be the effect or the level left; details: dose 12.5 µg/ml; summary of the method: as §3
Pseudomonas aeruginosa [20] = test: Downregulation of sucD gene expression in Pseudomonas aeruginosa PAO1 assessed as fold decrease at 25 ug/ml by RT-qPCR analysis; type: functional; details: dose 25 µg/ml
Pseudomonas aeruginosa [21] = test: Induction of biofilm eradication in Pseudomonas aeruginosa PAO1 at 6.25 ug/ml by crystal violet staining based assay; type: functional; details: dose 6.25 µg/ml; summary of the method: as §2
[22] = Inhibition of quorum sensing system in Pseudomonas aeruginosa PAO1 assessed as reduction in C4-HSL level at 25 ug/ml incubated for 24 hrs by LC-MS/MS method; details: dose 25.0 µg/ml
Pseudomonas aeruginosa [23] = test: Induction of biofilm eradication in Pseudomonas aeruginosa PAO1 at 25 ug/ml by crystal violet staining based assay; type: functional; details: dose 25 µg/ml; summary of the method: as §2
Pseudomonas aeruginosa [24] = test: Downregulation of rhlI gene expression in Pseudomonas aeruginosa PAO1 assessed as fold decrease at 25 ug/ml by RT-qPCR analysis; type: functional; details: dose 25 µg/ml
Pseudomonas aeruginosa [25] = test: Anti-virulence effect in Pseudomonas aeruginosa PAO1 assessed as inhibition of rhamnolipid production at 25 ug/ml; type: functional; design: scale not given: the % may be the effect or the level left; details: dose 25 µg/ml
Summary of the method: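 PAO1 culture supernatant from growth with compound (6.25–25 μg mL−1) at 37 °C and 180 rpm, or with DMSO or RSV (25 μg mL−1) as controls. Orcinol assay: 100 μL sample plus 0.19% orcinol in 53% H2SO4, heated 30 min at 80 °C, cooled, read at 421 nm. At least three experiments in triplicate.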

In the case of `Cc1cccc(C#N)c1Cc1c[nH]c2ccccc12`, the Activity [1] was “Toxic”, the inhibition [2] was 72% and the “fold change (FC)” value (Pseudomonas aeruginosa [3]) was 4.42. The inhibition [4] was 41%, the inhibition (Pseudomonas aeruginosa [5]) was “Active” and the inhibition [6] was “Active; Strong Inhibition Observed”. For the same compound, the Activity (Pseudomonas aeruginosa [7]) was 50%, the Activity (Pseudomonas aeruginosa [8]) was 37% and the inhibition [9] was 19%. The fold change (FC) (Pseudomonas aeruginosa [10]) was 1.82, the Activity (Pseudomonas aeruginosa [11]) was “Dose-dependent-effect” and the MIC (Pseudomonas aeruginosa [12]) was 96 µg/mL (≈ 390 µM). The inhibition at 6.25 µg/mL (Pseudomonas aeruginosa [13]) was 32%, the Activity (Pseudomonas aeruginosa [14]) was 73% and the “inhibition (INH)” value (Pseudomonas aeruginosa [15]) was 52%. The inhibition [16] was 61%, the inhibition [17] was “Active; Showed Higher Activity” and the pIC50 (HEK-293T) was 4.23. For the same compound, the Activity (Erythrocyte) was “Toxic”, the inhibition (Pseudomonas aeruginosa [18]) was “Active” and the Activity (Pseudomonas aeruginosa [19]) was 57%. The “fold change (FC)” value (Pseudomonas aeruginosa [20]) was 5.65, the Activity (Pseudomonas aeruginosa [21]) was 43% and the inhibition [22] was 51%. For the same compound, the Activity (Pseudomonas aeruginosa [23]) was 57%, the “fold change (FC)” value (Pseudomonas aeruginosa [24]) was 7.3 and the Activity (Pseudomonas aeruginosa [25]) was 23%.
